pIC50: −log10 of the molar value. Calls of active or inactive are those of the source. The rule behind the calls is not given here.

The results in this text go back to ChEMBL document CHEMBL5120741, “Small molecule-mediated induction of endoplasmic reticulum stress in cancer cells” (RSC Med Chem, 2021).

The subject of data set [1] is HeLa. Kind of data set: Cytotoxicity against human HeLa cells assessed as cell viability after 24 hrs by MTT assay. Format: functional, cell-based. In outline: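 HeLa cells from NCCS incubated 24 h with compound across a concentration range (single-point screen at 30 μM); viability read by MTT assay; IC50 from dose-response; significance by two-way ANOVA.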
Data set [2] concerns HeLa. Description: Cytotoxicity against human HeLa cells assessed as cell killing at 30 uM after 24 hrs by MTT assay. A general note: Tetrazolium assays rely on reduction of a dye to a coloured formazan, in cell work by metabolically active cells.
Data set [3] concerns HeLa. Kind of data set: Induction of ERstress in human HeLa cells assessed as increase in lipid level measured after 24 hrs by Oil-red-O staining analysis. The class given is functional, cell-based. The essentials:
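Lipid content: HeLa cells exposed 24 h, stained with Oil Red O plus DAPI for nuclei, viewed by confocal microscopy against untreated control.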

Data set [4] has as its system HeLa. Kind of data set: Induction of autophagy in human HeLa cells assessed as increase in LC3B level measured after 24 hrs by confocal microscopic analysis relative to control. The class given is functional. The essentials: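 HeLa cells treated 24 h, fixed in paraformaldehyde, permeabilized with 0.1% Tween-20 buffer, anti-LC3B primary 4 h, Alexa Fluor 488 secondary, DAPI nuclei; confocal imaging, green signal as fold over control.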

A short description of data set [5]: Drug uptake in endoplasmic reticulum of human HeLa cells at 5 uM measured after 3 and 6 hrs by ER-tarcker dye based laser confocal microscopy. The class given is ADME, subcellular. The essentials:
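HeLa cells given 5 μM compound (intrinsically green fluorescent) for 3 h and 6 h, ER counterstained with ER-Tracker Red, imaged by confocal laser scanning microscopy; colocalization quantified as Pearson's and Mander's coefficients.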

Data set [6] in a line: Induction of ERstress in human HeLa cells assessed as increase in CHOP expression level measured after 24 hrs by confocal microscopic analysis relative to control. The class given is functional. The essentials: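 After 24 h treatment, HeLa cells probed with anti-CHOP primary antibody (4 h), then Alexa Fluor 594 secondary; nuclei DAPI-stained; confocal imaging, red signal expressed as fold over untreated cells.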

Data set [7] in a line: Induction of ERstress in human HeLa cells assessed as increase in CHOP expression level measured after 24 hrs by Western blot analysis relative to control. Format: functional. The essentials: (§1)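 HeLa cells treated 24 h, lysed, proteins separated by gel electrophoresis and immunoblotted for BiP, CHOP, IRE1α, PERK or caspase-12; expression given as fold change over untreated control.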

Data set [8] can be described thus: Induction of ERstress in human HeLa cells assessed as increase in IRE1-alpha expression level measured after 24 hrs by Western blot analysis relative to control. The class given is functional. In outline:
as §1

The nature of data set [9]: Induction of ERstress in human HeLa cells assessed as increase in PERK expression level measured after 24 hrs by Western blot analysis relative to control. The class given is functional. In outline: as §1
The nature of data set [10]: Induction of ERstress in human HeLa cells assessed as increase in BiP expression level measured after 24 hrs by Western blot analysis relative to control. Format: functional. The essentials:
as §1
In general terms: A western blot detects proteins with antibodies after separation by electrophoresis.

The nature of data set [11]: Induction of ERstress in human HeLa cells assessed as increase in caspase-12 expression level measured after 24 hrs by Western blot analysis relative to control. Format: functional. In outline:
as §1

Data set [12] concerns HeLa. Description: Induction of autophagy in human HeLa cells assessed as increase in beclin level measured after 24 hrs by confocal microscopic analysis relative to control. Format: functional. The essentials:
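Immunofluorescence: HeLa cells treated 24 h, anti-Beclin primary then Alexa Fluor 594 secondary, DAPI counterstain; confocal microscopy, red signal as fold versus untreated control.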

Data set [13] concerns HeLa. Description: Induction of autophagy in human HeLa cells assessed as increase in beclin level measured after 24 hrs by Western blot analysis relative to control. Format: functional. In outline: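 Western blot: HeLa cells treated 24 h, lysed, proteins resolved by gel electrophoresis and probed for Beclin; fold change versus untreated cells.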
The subject of data set [14] is HeLa. Kind of data set: Induction of autophagy in human HeLa cells assessed as increase in LC3-1 level measured after 24 hrs by Western blot analysis relative to control. Format: functional. In outline: (§2)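 HeLa cells (NCCS) exposed to compound for 24 h, then lysed; cellular proteins resolved by gel electrophoresis and immunoblotted for LC3-I, LC3-II and Beclin. Band levels expressed as fold change versus untreated control cells. The LC3-I/LC3-II ratio is taken from the same blots and also expressed as fold over control.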

Data set [15] relates to HeLa. Kind of data set: Induction of autophagy in human HeLa cells assessed as increase in LC3-II level measured after 24 hrs by Western blot analysis relative to control. The class given is functional. The essentials: as §2
The subject of data set [16] is HeLa. Description: Induction of autophagy in human HeLa cells assessed as increase in LC3-I/LC3-II ratio level measured after 24 hrs by Western blot analysis relative to control. Format: functional. In outline:
as §2

In data set [17] the test system is HeLa. Kind of data set: Induction of apoptosis in human HeLa cells assessed as increase in early apoptotic cells level measured after 24 hrs by annexin-V-PI staining based flow cytometry (reference value: 1.26%). Format: functional. The essentials:
(§3)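 Apoptosis by flow cytometry: HeLa cells treated 24 h alone or with 50 μM chloroquine, stained with Annexin V-FITC and propidium iodide; early and late apoptotic fractions reported as % cells.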
On the technique in general: Flow cytometry measures light scatter and fluorescence of single cells or particles in a stream.

Data set [18] relates to HeLa. Kind of data set: Induction of apoptosis in human HeLa cells assessed as increase in late apoptotic cells level measured after 24 hrs by annexin-V-PI staining based flow cytometry (reference value: 0.08%). Format: functional. The essentials:
as §3

The test system of data set [19] is HeLa. Description: Induction of apoptosis in human HeLa cells assessed as increase in early apoptotic cells level measured after 24 hrs in presence of 50 uM of chloroquine by annexin-V-PI staining based flow cytometry (reference value: 1.26%). Format: functional. The essentials: as §3
In data set [20] the test system is HeLa. Description: Induction of apoptosis in human HeLa cells assessed as increase in late apoptotic cells level measured after 24 hrs in presence of 50 uM of chloroquine by annexin-V-PI staining based flow cytometry (reference value: 0.08%). The class given is functional. In outline:
as §3

In the case of `COc1ccc(S(=O)(=O)N/N=C/c2c[nH]c3cc(Br)ccc23)cc1`, in the data set with HeLa [1], the pIC50 was 4.72. The cell killing at 30 µM in the data set on HeLa [2] was over 60%.

`O=S(=O)(N/N=C/c1c[nH]c2cc(Br)ccc12)c1ccc(Cl)cc1`: the pIC50 in the data set with HeLa [1] was 4.74. The cell killing at 30 µM with HeLa [2] is over 60%.

Regarding `O=S(=O)(N/N=C/c1c[nH]c2cc(Br)ccc12)c1ccc(Br)cc1`, the pIC50 in the data set with HeLa [1] was 4.80. In addition, the outcome in the data set with HeLa [3] and in the data set on HeLa [4] was Active. Also, the cell killing at 30 µM in the data set with HeLa [2] was over 60%.

Take `CN(C)c1cccc2c(S(=O)(=O)N/N=C/c3c[nH]c4cc(Br)ccc34)cccc12`: the negative logarithm of the IC50 (pIC50) with HeLa [1] was 5.05. Also, in [5], the Drug uptake entry is given as “Active”. Moreover, the “fold change (FC)” value in [6] came out at 1.7; in [7], 1.6; in data set [8], 1.8; in [9], 1.6; in [10] it was 1.6; in data set [11] it was 1.4. Besides, the “fold change (FC)” value with HeLa [4] is 5; in the data set with HeLa [12], 8; with HeLa [13] it was 2; in the data set on HeLa [14], 2.6; with HeLa [15] it was 10; in the data set on HeLa [16] it was 3.8. For the same compound, in the data set on HeLa [3], the outcome was Active. Further, the Activity in the data set with HeLa [17] is listed as 64.6%; with HeLa [18] it was 17.8%; in the data set with HeLa [19], 28.6%; in the data set with HeLa [20], 62%. Also, the cell killing at 30 µM with HeLa [2] is over 60%.

What is called pIC50 is the IC50 on a negative log10 scale, so that one unit is a factor of ten.
